These results are taken from ChEMBL document CHEMBL4673245, “Discovery of AZD9833, a Potent and Orally Bioavailable Selective Estrogen Receptor Degrader and Antagonist” (J Med Chem, 2020).

Data set [1] addresses Cytochrome P450 2C9 (Homo sapiens, UniProt P11712). The experiment in a line: Inhibition of CYP2C9 in human liver microsomes. It counts as ADME. A digest of the protocol: (§1)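 High-throughput human liver microsome panel of five CYP isoforms; inhibition reported as IC50.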
In general terms: Liver microsomes are a subcellular fraction often used to study metabolism.

The nature of data set [2]: Stability of compound at 60 degC and 75% relative humidity assessed parent compound remaining measured 1 week using amorphous form of sample by chromatographic method. Format: physicochemical. As to conditions: solid sample, time 1 weeks, read-out: Stabilty.
Data set [3] is described as follows: In vivo antagonist activity at ERalpha in human MCF7 cells xenografted CB17 SCID mouse assessed as decrease in PR expression level at 10 mg/kg, po administered daily via oral gavage for 21 days measured 24 hrs post last dose by Western blot analysis relative to control. It counts as functional. Also on record: scale not given: the % may be the effect or the level left. The conditions noted are these: time 21 day. In general terms: In xenograft studies the graft and the host belong to different species.

Data set [4] in a line: Stability of compound at 60 degC and ambient dry condition assessed parent compound remaining measured 2 weeks using crystalline form of sample by chromatographic method. As to conditions: solid sample, read-out: Stabilty. It counts as physicochemical.
The nature of data set [5]: Solubility of compound in FASSIF at pH 6.5 using crystalline form of sample. It counts as physicochemical.
The nature of data set [6]: Dissociation constant, dibasic pKa of compound in 0.1 M potassium chloride in presence of piperidine by UV-vis spectroscopy. Format: physicochemical.
A short description of data set [7]: Stability of compound at 60 degC and 75% relative humidity assessed parent compound remaining measured 1 week using crystalline form of sample by chromatographic method. It counts as physicochemical. The conditions noted are these: solid sample, time 1 weeks, read-out: Stabilty.
Data set [8] in a line: Solubility of compound in phosphate buffer at pH 7.4 using crystalline form of sample. It counts as physicochemical.
Data set [9] in a line: Clearance in mouse at 2 mg/kg, iv or 5 mg/kg, po relative to liver blood flow. Format: ADME, organism-based. The conditions noted are these: in vivo.
In data set [10] the target is Cytochrome P450 2D6 (Homo sapiens, UniProt P10635). The data set is described as follows: Inhibition of CYP2D6 in human liver microsomes. Format: ADME. A digest of the protocol: as §1
Data set [11] is described as follows: Chemical stability of compound assessed as drug degradation in buffer at pH 7.4 stored at 22 to 60 degreeC measured after 5 days. The conditions noted are these: pH 7.4, 120 h, time 5 day. Format: physicochemical.
The nature of data set [12]: Volume of distribution at steady state in mouse at 2 mg/kg, iv or 5 mg/kg, po. Format: ADME, organism-based. As to conditions: in vivo, read-out: Vdss.
Data set [13] in a line: Clearance in mouse at 2 mg/kg, iv or 5 mg/kg, po. Format: ADME, organism-based. As to conditions: in vivo.
Data set [14] deals with MCF7. The experiment in a line: Antiproliferative activity against human MCF7 cells harboring Y537S mutant assessed as reduction in cell viability incubated for 4 to 6 days by SYTOX Green dye based fluorescence assay. Format: functional.
Data set [15] is described as follows: Fraction unbound in human plasma by equilibrium dialysis method. It counts as ADME, cell-free. A digest of the protocol: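 Fraction unbound measured from DMSO stock by equilibrium dialysis in 10% human plasma.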
Data set [16] in a line: Stability of compound at 60 degC and ambient dry condition assessed parent compound remaining measured 2 weeks using amorphous form of sample by chromatographic method. It counts as physicochemical. The conditions noted are these: solid sample, read-out: Stabilty.
Data set [17] is described as follows: Photostability of compound under 1.2 mil lux.h white light and 200 W.h/m2 UV light assessed parent compound remaining using crystalline form of sample by chromatographic method. It counts as physicochemical.
Data set [18] can be described thus: Fraction unbound in mouse plasma. Format: ADME, cell-free.
Data set [19] in a line: Stability of compound at 40 degC and 75% relative humidity assessed parent compound remaining measured after 3 months using amorphous form of sample by chromatographic method. It counts as physicochemical. The conditions noted are these: solid sample, read-out: Stabilty.
A short description of data set [20]: Half-life in mouse at 2 mg/kg, iv or 5 mg/kg, po. It counts as ADME, organism-based. The conditions noted are these: in vivo.
A short description of data set [21]: Solubility of compound in stimulated gastric fluid using crystalline form of sample. The conditions noted are these: simulated gastric fluid. It counts as physicochemical.
Data set [22] in a line: Chemical stability of compound assessed as drug degradation in buffer at pH 1 stored at 22 to 60 degreeC measured after 5 days. As to conditions: pH 1, 120 h, time 5 day. Format: physicochemical.
A short description of data set [23]: Intrinsic clearance in mouse hepatocytes assessed per million cells. As to conditions: read-out: CLH. It counts as ADME, cell-based, Hepatocyte. A digest of the protocol: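 Compound added from DMSO stock to isolated hepatocytes diluted to 1x10⁶ cells/mL. Metabolic turnover rate is reported as intrinsic clearance in µl/min/10⁶ cells.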
A short description of data set [24]: Volume of distribution at steady state in rat at 0.5 mg/kg, iv or 1 mg/kg, po. Format: ADME, organism-based. As to conditions: in vivo, read-out: Vdss. A digest of the protocol:
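Rat dosed IV at 0.5 mg/kg and PO at 1 mg/kg, both formulated in 5% DMSO:95% hydroxypropyl-β-cyclodextrin (30% w/v), at 1 mL/kg IV and 4 mL/kg PO. Vdss (L/kg) derived from the pharmacokinetic profile after dosing.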

As a reminder, the IC50 is the concentration needed to halve the response being measured. For orientation: solubility (thermodynamic) means the concentration in solution at equilibrium with solid. One may read the pKa as the negative logarithm of the acid dissociation constant. By fraction unbound is commonly meant the share of the substance not bound to proteins or other matrix. The term half-life denotes how long it takes for the measured level to halve.

Converted amounts (≈) assume the structure as drawn.

Chain of Cytochrome P450 2D6 (P10635 whole entry): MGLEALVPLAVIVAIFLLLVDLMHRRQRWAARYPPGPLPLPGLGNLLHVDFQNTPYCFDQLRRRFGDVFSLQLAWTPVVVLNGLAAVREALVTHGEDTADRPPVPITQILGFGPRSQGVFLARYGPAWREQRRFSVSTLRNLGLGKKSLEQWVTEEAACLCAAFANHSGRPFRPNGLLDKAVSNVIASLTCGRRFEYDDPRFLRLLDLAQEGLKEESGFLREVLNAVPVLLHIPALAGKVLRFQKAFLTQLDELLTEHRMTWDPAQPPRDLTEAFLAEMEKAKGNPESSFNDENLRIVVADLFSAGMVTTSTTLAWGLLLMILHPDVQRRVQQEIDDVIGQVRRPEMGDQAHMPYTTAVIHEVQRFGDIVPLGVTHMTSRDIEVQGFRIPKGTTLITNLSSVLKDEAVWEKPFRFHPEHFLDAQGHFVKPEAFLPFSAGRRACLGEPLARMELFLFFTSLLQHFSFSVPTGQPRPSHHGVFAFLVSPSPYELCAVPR
Chain of Cytochrome P450 2C9 (P11712 whole entry, canonical isoform): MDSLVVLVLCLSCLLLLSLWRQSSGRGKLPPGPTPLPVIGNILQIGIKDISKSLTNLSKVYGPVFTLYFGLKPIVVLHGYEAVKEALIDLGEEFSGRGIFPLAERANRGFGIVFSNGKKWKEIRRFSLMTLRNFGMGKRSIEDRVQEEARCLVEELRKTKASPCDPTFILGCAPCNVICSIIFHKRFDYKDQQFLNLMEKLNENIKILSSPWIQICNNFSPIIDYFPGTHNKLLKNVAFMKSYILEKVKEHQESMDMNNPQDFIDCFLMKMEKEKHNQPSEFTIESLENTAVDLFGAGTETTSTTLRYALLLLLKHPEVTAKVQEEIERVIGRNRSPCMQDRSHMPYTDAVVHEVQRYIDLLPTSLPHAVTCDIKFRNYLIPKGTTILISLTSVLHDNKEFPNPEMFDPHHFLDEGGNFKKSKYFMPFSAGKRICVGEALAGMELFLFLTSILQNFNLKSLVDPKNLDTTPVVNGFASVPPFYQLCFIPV

As for `C[C@@H]1Cc2c(ccc3[nH]ncc23)[C@@H](c2ccc(NC3CN(CCCF)C3)cn2)N1CC(F)(F)F` [CAMIZESTRANT], the values for the IC50 in data set [1], in data set [10] and in data set [14] were > 30 µM, 4.3 µM and 0.0251 µM, respectively. Also, the remaining at 168 h in [2] turned out to be 82.4%; in data set [7] it was 99.5%. In [3], the Activity came to 8.9%. Moreover, the results for the remaining at 336 h in [4] and in data set [16] were 99.4% and 98.4%, respectively. Also, the figures for the solubility (thermodynamic) in data set [5], in [8] and in data set [21] were 1500 µg/mL (≈ 3.15 mM), 400 µg/mL (≈ 0.839 mM) and > 10000 µg/mL, respectively. For the same compound, in data set [6], the pKa was 4.8. In data set [9], this compound registered a CL of 66%. For the same compound, the Stabilty result in data set [11] was “Unstable”; in data set [17] it was 98.9%; in data set [22], “Unstable”. The Vd in data set [12] was 9.2 L/kg; in data set [24] it was 13 L/kg. This compound yielded a clearance in data set [13] of 59 mL/min/kg. Moreover, the free fraction (fraction unbound) in data set [15] and in data set [18] was 0.23 throughout. In addition, the remaining at 2190 h in [19] turned out to be 90.5%. The half-life in [20] is 5.1 h. For the same compound, the hepatocyte CLint in [23] is 18 µL/min/1e6 cells.
